Reference: ChEMBL document CHEMBL4689842, “EUbOPEN Chemogenomics Library wave 1” (2021)
“And” between values parts separate entries of the source, which are not always exact repeats. Identical values can stand only once.

Columns and labels:
Format in all cases: toxicity, cell-based
HEK-293T [1] = experiment: Incucyte cell viability with HEK293T; details: human, 10 µM, compound concentration 10 uM; note: filed as whole numbers so only -1 and 0 and 1 occur
U2OS [2] = experiment: Incucyte cell viability with U2OS; details: human, 10 µM, compound concentration 10 uM; note: filed as whole numbers so only -1 and 0 and 1 occur
U2OS [3] = experiment: Multiplex assay against U2OS; details: human, 10 µM, compound concentration 10 uM
Method in brief: (§1)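 Live cells carried four stains from seeding: Hoechst33342, BioTracker Green Microtubule Cytoskeleton Dye, MitoTracker Red and Annexin V Alexa Fluor 680. They were imaged on a CQ1 microscope at 37°C and 5% CO2 after compound addition. Using CellPathfinder machine-learning gating, cells were split into Hoechst high-intensity objects or normal cells, normal cells into healthy, pyknosed or fragmented nuclei, and pyknosed cells into mitotic or apoptotic; tubulin, mitochondrial-mass and membrane-permeability phenotypes are per cents of healthy-nucleus cells.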

Fibroblast [4] = experiment: Incucyte cell viability with human fibroblast; details: 10 µM, compound concentration 10 uM; note: filed as whole numbers so only -1 and 0 and 1 occur
Fibroblast [5] = experiment: Multiplex assay against human fibroblast; details: 10 µM, compound concentration 10 uM; method in brief: as §1
HEK-293T [6] = experiment: Multiplex assay against HEK293T; details: human, 10 µM, compound concentration 10 uM; method in brief: as §1;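 for Population Tubulin-Different-Phenotype (%): share of the cells with healthy nuclei that show this phenotype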
[7] = 0 h, replicate number 1, timepoint 0 hours
[8] = 12 h, replicate number 1, timepoint 12 hours
[9] = 18 h, replicate number 1, timepoint 18 hours
[10] = 24 h, replicate number 1, timepoint 24 hours

In the case of `CN1CCN(Cc2ccc(-c3cnc4[nH]cc(-c5ccc6[nH]ccc6c5)c4c3)cc2)CC1`, the “Growth Rate” value (HEK-293T [1]; [7]) is reported as 0, the “Growth Rate” value (HEK-293T [1]; 6 h, replicate number 2, timepoint 6 hours) is reported as 0 and the “Growth Rate” value (HEK-293T [1]; [8]) is reported as 0. The “Growth Rate” value (HEK-293T [1]; [9]) was 0, the “Growth Rate” value (HEK-293T [1]; [10]) was 0 and the “Growth Rate” value (U2OS [2]; 0 h, replicate number 2, timepoint 0 hours) was 0. For the same molecule, the “Growth Rate” value (U2OS [2]; [8]) was 1, the “Growth Rate” value (U2OS [2]; [9]) was 0 and the “Growth Rate” value (U2OS [2]; [10]) was 0. The “Population Apoptotic (%)” value (U2OS [3]; 12 h, replicate 1) was 81% and 75%, the “Population Hoechst High Intensity Objects (%)” value (U2OS [3]; 12 h, replicate 1) was 11% and 4% and 8% and the “Population Membrane Permeable-Phenotype (%)” value (U2OS [3]; 12 h, replicate 1) was 87% and 74% and 69%. For the same molecule, the “Population Mitochondria Different-Phenotype (%)” value (U2OS [3]; 12 h, replicate 1) was 64% and 37%, the “Population Mitotic Cells (%)” value (U2OS [3]; 12 h, replicate 1) was 18% and 24% and 25% and the “Population Normal (%)” value (U2OS [3]; 12 h, replicate 1) was 88% and 95% and 91%. For the same molecule, the “Total Cell Count” value (U2OS [3]; 12 h, replicate 1) was 171 and 167 and 190, the “Population Fragmented Nuclei (%)” value (U2OS [3]; 12 h, replicate 2) was 17% and 14% and 13% and the “Population Hoechst High Intensity Objects (%)” value (U2OS [3]; 12 h, replicate 2) was 6% and 15%. For the same molecule, the “Population Membrane Permeable-Phenotype (%)” value (U2OS [3]; 12 h, replicate 2) was 40% and 72% and 63%, the “Population Mitochondria Different-Phenotype (%)” value (U2OS [3]; 12 h, replicate 2) was 100% and 96% and 36% and the “Population Normal (%)” value (U2OS [3]; 12 h, replicate 2) was 94% and 84%. The “Total Cell Count” value (U2OS [3]; 12 h, replicate 2) was 76 and 116 and 120, the “Population Apoptotic (%)” value (U2OS [3]; 24 h, replicate 1) was 98% and 93% and 64% and the “Population Membrane Permeable-Phenotype (%)” value (U2OS [3]; 24 h, replicate 1) was 100% and 90% and 39%. For the same molecule, the “Population Normal (%)” value (U2OS [3]; 24 h, replicate 1) was 90% and 76% and 93%, the “Total Cell Count” value (U2OS [3]; 24 h, replicate 1) was 166 and 199 and 279 and the “Population Apoptotic (%)” value (U2OS [3]; 24 h, replicate 2) was 95% and 100% and 66%. The “Population Membrane Permeable-Phenotype (%)” value (U2OS [3]; 24 h, replicate 2) was 40%, the “Population Mitochondria Different-Phenotype (%)” value (U2OS [3]; 24 h, replicate 2) was 39% and the “Population Normal (%)” value (U2OS [3]; 24 h, replicate 2) was 81% and 66% and 89%. The “Population Tubulin-Different-Phenotype (%)” value (U2OS [3]; 24 h, replicate 2) was 18%, the “Total Cell Count” value (U2OS [3]; 24 h, replicate 2) was 122 and 91 and 140 and the “Population Apoptotic (%)” value (U2OS [3]; 48 h, replicate 1) was 100%. The “Population Fragmented Nuclei (%)” value (U2OS [3]; 48 h, replicate 1) was 31%, the “Population Healthy Nuclei (%)” value (U2OS [3]; 48 h, replicate 1) was 2% and the “Population Hoechst High Intensity Objects (%)” value (U2OS [3]; 48 h, replicate 1) was 14%. For the same molecule, the “Population Membrane Permeable-Phenotype (%)” value (U2OS [3]; 48 h, replicate 1) was 66%, the “Population Mitochondria Different-Phenotype (%)” value (U2OS [3]; 48 h, replicate 1) was 100% and the “Population Mitotic Cells (%)” value (U2OS [3]; 48 h, replicate 1) was 0%. The “Population Normal (%)” value (U2OS [3]; 48 h, replicate 1) was 85%, the “Population Pyknosed Nuclei (%)” value (U2OS [3]; 48 h, replicate 1) was 66% and the “Population Tubulin-Different-Phenotype (%)” value (U2OS [3]; 48 h, replicate 1) was 100%. The “Total Cell Count” value (U2OS [3]; 48 h, replicate 1) was 148, the “Population Fragmented Nuclei (%)” value (U2OS [3]; 48 h, replicate 2) was 8% and the “Population Healthy Nuclei (%)” value (U2OS [3]; 48 h, replicate 2) was 64%. For the same molecule, the “Population Hoechst High Intensity Objects (%)” value (U2OS [3]; 48 h, replicate 2) was 24%, the “Population Membrane Permeable-Phenotype (%)” value (U2OS [3]; 48 h, replicate 2) was 100% and the “Population Normal (%)” value (U2OS [3]; 48 h, replicate 2) was 75%. For the same molecule, the “Population Pyknosed Nuclei (%)” value (U2OS [3]; 48 h, replicate 2) was 27%, the “Population Tubulin-Different-Phenotype (%)” value (U2OS [3]; 48 h, replicate 2) was 95% and the “Total Cell Count” value (U2OS [3]; 48 h, replicate 2) was 80. For the same molecule, the “Growth Rate” value (Fibroblast [4]; [7]) was 0, the “Growth Rate” value (Fibroblast [4]; [8]) was 0 and the “Growth Rate” value (Fibroblast [4]; [9]) was 0. For the same molecule, the “Growth Rate” value (Fibroblast [4]; [10]) was 0, the “Population Apoptotic (%)” value (Fibroblast [5]; 12 h, replicate 1) was 47% and 85% and the “Population Fragmented Nuclei (%)” value (Fibroblast [5]; 12 h, replicate 1) was 27% and 39% and 35%. The “Population Hoechst High Intensity Objects (%)” value (Fibroblast [5]; 12 h, replicate 1) was 8% and 16% and 10%, the “Population Normal (%)” value (Fibroblast [5]; 12 h, replicate 1) was 91% and 83% and 89% and the “Total Cell Count” value (Fibroblast [5]; 12 h, replicate 1) was 208 and 291 and 107. The “Population Apoptotic (%)” value (Fibroblast [5]; 12 h, replicate 2) was 50% and 73%, the “Population Mitotic Cells (%)” value (Fibroblast [5]; 12 h, replicate 2) was 50% and 26% and the “Population Normal (%)” value (Fibroblast [5]; 12 h, replicate 2) was 69% and 64% and 94%. The “Total Cell Count” value (Fibroblast [5]; 12 h, replicate 2) was 113 and 71 and 76, the “Population Apoptotic (%)” value (Fibroblast [5]; 24 h, replicate 1) was 73% and 68% and 81% and the “Population Fragmented Nuclei (%)” value (Fibroblast [5]; 24 h, replicate 1) was 50% and 59% and 47%. The “Population Hoechst High Intensity Objects (%)” value (Fibroblast [5]; 24 h, replicate 1) was 16% and 23% and 25%, the “Population Mitotic Cells (%)” value (Fibroblast [5]; 24 h, replicate 1) was 26% and 31% and 18% and the “Population Normal (%)” value (Fibroblast [5]; 24 h, replicate 1) was 83% and 76% and 75%. For the same molecule, the “Population Apoptotic (%)” value (Fibroblast [5]; 24 h, replicate 2) was 50% and 100%, the “Population Healthy Nuclei (%)” value (Fibroblast [5]; 24 h, replicate 2) was 24% and 25% and 11% and the “Population Hoechst High Intensity Objects (%)” value (Fibroblast [5]; 24 h, replicate 2) was 26% and 33% and 52%. The “Population Normal (%)” value (Fibroblast [5]; 24 h, replicate 2) was 73% and 66% and 47%, the “Total Cell Count” value (Fibroblast [5]; 24 h, replicate 2) was 136 and 91 and 73 and the “Population Fragmented Nuclei (%)” value (Fibroblast [5]; 48 h, replicate 1) was 75%. The “Population Healthy Nuclei (%)” value (Fibroblast [5]; 48 h, replicate 1) was 13%, the “Population Hoechst High Intensity Objects (%)” value (Fibroblast [5]; 48 h, replicate 1) was 28% and the “Population Membrane Permeable-Phenotype (%)” value (Fibroblast [5]; 48 h, replicate 1) was 41%. The “Population Normal (%)” value (Fibroblast [5]; 48 h, replicate 1) was 71%, the “Population Pyknosed Nuclei (%)” value (Fibroblast [5]; 48 h, replicate 1) was 10% and the “Population Tubulin-Different-Phenotype (%)” value (Fibroblast [5]; 48 h, replicate 1) was 58%. For the same molecule, the “Total Cell Count” value (Fibroblast [5]; 48 h, replicate 1) was 121, the “Population Apoptotic (%)” value (Fibroblast [5]; 48 h, replicate 2) was 100% and the “Population Fragmented Nuclei (%)” value (Fibroblast [5]; 48 h, replicate 2) was 79%. The “Population Healthy Nuclei (%)” value (Fibroblast [5]; 48 h, replicate 2) was 11%, the “Population Hoechst High Intensity Objects (%)” value (Fibroblast [5]; 48 h, replicate 2) was 40% and the “Population Membrane Permeable-Phenotype (%)” value (Fibroblast [5]; 48 h, replicate 2) was 0%. For the same molecule, the “Population Mitochondria Different-Phenotype (%)” value (Fibroblast [5]; 48 h, replicate 2) was 0%, the “Population Mitotic Cells (%)” value (Fibroblast [5]; 48 h, replicate 2) was 0% and the “Population Normal (%)” value (Fibroblast [5]; 48 h, replicate 2) was 59%. For the same molecule, the “Population Pyknosed Nuclei (%)” value (Fibroblast [5]; 48 h, replicate 2) was 8%, the “Population Tubulin-Different-Phenotype (%)” value (Fibroblast [5]; 48 h, replicate 2) was 50% and the “Total Cell Count” value (Fibroblast [5]; 48 h, replicate 2) was 57. For the same molecule, the “Population Fragmented Nuclei (%)” value (HEK-293T [6]; 12 h, replicate 1) was 11% and 13% and 21%, the “Population Hoechst High Intensity Objects (%)” value (HEK-293T [6]; 12 h, replicate 1) was 16% and 24% and 18% and the “Population Membrane Permeable-Phenotype (%)” value (HEK-293T [6]; 12 h, replicate 1) was 20% and 12% and 28%. For the same molecule, the “Population Normal (%)” value (HEK-293T [6]; 12 h, replicate 1) was 83% and 75% and 81%, the “Population Pyknosed Nuclei (%)” value (HEK-293T [6]; 12 h, replicate 1) was 59% and 81% and the “Population Membrane Permeable-Phenotype (%)” value (HEK-293T [6]; 12 h, replicate 2) was 0% and 15%. For the same molecule, the “Population Normal (%)” value (HEK-293T [6]; 12 h, replicate 2) was 87% and 97%, the “Population Tubulin-Different-Phenotype (%)” value (HEK-293T [6]; 12 h, replicate 2) was 66% and 53% and 95% and the “Population Fragmented Nuclei (%)” value (HEK-293T [6]; 24 h, replicate 1) was 16%. The “Population Hoechst High Intensity Objects (%)” value (HEK-293T [6]; 24 h, replicate 1) was 29% and 32% and 15%, the “Population Membrane Permeable-Phenotype (%)” value (HEK-293T [6]; 24 h, replicate 1) was 11% and 15% and the “Population Normal (%)” value (HEK-293T [6]; 24 h, replicate 1) was 70% and 67% and 84%. The “Population Membrane Permeable-Phenotype (%)” value (HEK-293T [6]; 24 h, replicate 2) was 0% and 8% and 9%, the “Population Normal (%)” value (HEK-293T [6]; 24 h, replicate 2) was 78% and 93% and the “Population Apoptotic (%)” value (HEK-293T [6]; 48 h, replicate 1) was 90%. For the same molecule, the “Population Fragmented Nuclei (%)” value (HEK-293T [6]; 48 h, replicate 1) was 29%, the “Population Healthy Nuclei (%)” value (HEK-293T [6]; 48 h, replicate 1) was 3% and the “Population Hoechst High Intensity Objects (%)” value (HEK-293T [6]; 48 h, replicate 1) was 31%. For the same molecule, the “Population Membrane Permeable-Phenotype (%)” value (HEK-293T [6]; 48 h, replicate 1) was 0%, the “Population Mitotic Cells (%)” value (HEK-293T [6]; 48 h, replicate 1) was 9% and the “Population Normal (%)” value (HEK-293T [6]; 48 h, replicate 1) was 68%. The “Population Pyknosed Nuclei (%)” value (HEK-293T [6]; 48 h, replicate 1) was 66%, the “Population Tubulin-Different-Phenotype (%)” value (HEK-293T [6]; 48 h, replicate 1) was 80% and the “Total Cell Count” value (HEK-293T [6]; 48 h, replicate 1) was 216. For the same molecule, the “Population Apoptotic (%)” value (HEK-293T [6]; 48 h, replicate 2) was 96%, the “Population Fragmented Nuclei (%)” value (HEK-293T [6]; 48 h, replicate 2) was 17% and the “Population Healthy Nuclei (%)” value (HEK-293T [6]; 48 h, replicate 2) was 7%. For the same molecule, the “Population Hoechst High Intensity Objects (%)” value (HEK-293T [6]; 48 h, replicate 2) was 18%, the “Population Membrane Permeable-Phenotype (%)” value (HEK-293T [6]; 48 h, replicate 2) was 22% and the “Population Mitochondria Different-Phenotype (%)” value (HEK-293T [6]; 48 h, replicate 2) was 100%. The “Population Mitotic Cells (%)” value (HEK-293T [6]; 48 h, replicate 2) was 3%, the “Population Normal (%)” value (HEK-293T [6]; 48 h, replicate 2) was 81% and the “Population Pyknosed Nuclei (%)” value (HEK-293T [6]; 48 h, replicate 2) was 75%. The “Population Tubulin-Different-Phenotype (%)” value (HEK-293T [6]; 48 h, replicate 2) was 100% and the “Total Cell Count” value (HEK-293T [6]; 48 h, replicate 2) was 158.
